Activity calls are given as the source filed them. The calls are words filed in the database; no cut-off is given here.
How the values were obtained:
Mu-type opioid receptor [1] = biological target: T1, Mu-type opioid receptor (Homo sapiens, UniProt P35372); assay: Activity at human recombinant mu opioid receptor expressed in CHO cells assessed as stimulation of [35S]GTP-gamma-S binding relative to DAMGO; assay type: functional, cell-based
How it was run: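 Membranes of CHO cells transfected with recombinant human MOR were assayed for stimulation of [35S]GTPγS binding. Efficacy is expressed against the standard DAMGO. Values are means of five or six experiments.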

[2] = biological target: T2, Delta-type opioid receptor (Homo sapiens, UniProt P41143); assay: Activity at human recombinant delta opioid receptor expressed in CHO cells assessed as stimulation of [35S]GTP-gamma-S binding; assay type: functional, cell-based
T2 sequence (P41143 whole entry): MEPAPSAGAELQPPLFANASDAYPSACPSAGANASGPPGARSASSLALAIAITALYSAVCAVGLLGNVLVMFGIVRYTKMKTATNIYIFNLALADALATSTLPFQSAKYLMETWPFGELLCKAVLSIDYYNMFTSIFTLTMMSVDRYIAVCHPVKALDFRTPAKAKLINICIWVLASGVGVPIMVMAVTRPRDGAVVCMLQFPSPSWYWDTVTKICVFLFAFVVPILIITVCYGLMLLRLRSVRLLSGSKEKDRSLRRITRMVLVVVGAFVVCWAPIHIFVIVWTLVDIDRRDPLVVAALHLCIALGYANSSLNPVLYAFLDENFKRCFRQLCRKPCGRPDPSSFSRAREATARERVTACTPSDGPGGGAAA

Mu-type opioid receptor [3] = biological target: T1, Mu-type opioid receptor; assay: Inhibition of DAMGO-stimulated [35S]GTP-gamma-S binding to mu opioid receptor expressed in C6 cells at 100 nM; assay type: functional, cell-based
How it was run: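 C6 membranes expressing MOR were preincubated with ligand (100 nM) or vehicle in Tris-HCl buffer for 1 h at 25 °C. They were then centrifuged, resuspended, held at 37 °C to dissociate weakly bound ligand, recentrifuged and washed twice more. Washed membranes (15 µg) were incubated 1 h at 25 °C with increasing DAMGO and buffered [35S]GTPγS, giving DAMGO concentration–effect curves.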

Mu-type opioid receptor [4] = biological target: T1, Mu-type opioid receptor; assay: Displacement of [3H]DAMGO from human recombinant mu opioid receptor expressed in CHO cells; assay type: cell-based
How it was run: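 Competition binding used membranes of CHO cells transfected with recombinant human MOR, with [3H]DAMGO as the selective radioligand. Affinity is reported as Ki (nM).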

Mus musculus = assay: Agonist activity in mouse tail withdrawal assay at 1 mg/kg relative to morphine; assay type: functional
How it was run: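 Antinociception in mice was measured as tail withdrawal from 50 °C water, with a test dose of 1 mg/kg compared against morphine. In a separate arm, the morphine antinociceptive dose–effect curve was determined after 24 h pretreatment to probe delayed MOR antagonism.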

[5] = biological target: T2, Delta-type opioid receptor; assay: Displacement of [3H]Cl-DPDPE from human recombinant delta opioid receptor expressed in CHO cells; assay type: cell-based
[6] = biological target: T3, Kappa-type opioid receptor (Homo sapiens, UniProt P41145); assay: Displacement of [3H]U-69593 from human recombinant kappa opioid receptor expressed in CHO cells; assay type: cell-based
T3 sequence (P41145 whole entry): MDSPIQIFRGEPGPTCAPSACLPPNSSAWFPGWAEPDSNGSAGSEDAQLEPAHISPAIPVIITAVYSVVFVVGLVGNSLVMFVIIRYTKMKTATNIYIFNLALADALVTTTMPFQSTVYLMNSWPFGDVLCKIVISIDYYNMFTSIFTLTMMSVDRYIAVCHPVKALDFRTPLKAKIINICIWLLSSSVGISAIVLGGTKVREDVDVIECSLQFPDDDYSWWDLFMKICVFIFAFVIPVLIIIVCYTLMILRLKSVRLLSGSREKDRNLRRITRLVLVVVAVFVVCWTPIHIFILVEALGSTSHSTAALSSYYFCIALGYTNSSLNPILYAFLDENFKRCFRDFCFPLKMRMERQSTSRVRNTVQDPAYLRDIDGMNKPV

[7] = biological target: Kappa-type opioid receptor (Cavia porcellus, UniProt P41144); assay: Displacement of [3H]U-69593 from kappa opioid receptor in guinea pig brain homogenate; assay type: tissue-based
Kappa-type opioid receptor (Cavia porcellus, UniProt P41144), sequence (P41144 whole entry): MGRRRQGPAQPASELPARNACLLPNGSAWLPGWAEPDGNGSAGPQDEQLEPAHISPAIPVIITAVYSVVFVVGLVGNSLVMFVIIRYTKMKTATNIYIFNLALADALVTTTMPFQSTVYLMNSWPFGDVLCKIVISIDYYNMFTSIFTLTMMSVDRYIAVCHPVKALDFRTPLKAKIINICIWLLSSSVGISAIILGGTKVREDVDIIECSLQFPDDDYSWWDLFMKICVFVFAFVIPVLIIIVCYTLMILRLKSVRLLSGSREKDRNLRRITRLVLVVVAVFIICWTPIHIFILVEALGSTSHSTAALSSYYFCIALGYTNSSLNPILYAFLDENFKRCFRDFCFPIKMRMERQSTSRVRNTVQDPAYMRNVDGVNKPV

Mu-type opioid receptor [8] = biological target: Mu-type opioid receptor (Cavia porcellus, UniProt P97266); assay: Displacement of [3H]DAMGO from mu opioid receptor in guinea pig brain homogenate; assay type: tissue-based
Mu-type opioid receptor (Cavia porcellus, UniProt P97266), sequence (P97266 whole entry): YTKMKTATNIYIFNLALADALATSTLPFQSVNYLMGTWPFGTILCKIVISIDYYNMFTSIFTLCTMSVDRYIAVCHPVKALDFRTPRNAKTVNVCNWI

[9] = biological target: Opioid receptor (mu and kappa) (Cavia porcellus) (UniProt P41144+P97266); assay: Selectivity for guinea pig mu opioid receptor over kappa opioid receptor; assay type: protein assay
Opioid receptor (mu and kappa) (Cavia porcellus), sequence (P41144 whole entry, looked up): as the sequence (P41144 whole entry) above
Opioid receptor (mu and kappa) (Cavia porcellus), sequence (P97266 whole entry, looked up): as the sequence (P97266 whole entry) above

Cavia porcellus = species on record: Cavia porcellus; assay: Selectivity for guinea pig mu opioid receptor over delta opioid receptor
[10] = biological target: T3, Kappa-type opioid receptor; assay: Displacement of [3H]diprenorphine from human recombinant kappa opioid receptor expressed in C6 cells; assay type: cell-based
Mu-type opioid receptor [11] = biological target: T1, Mu-type opioid receptor; assay: Displacement of [3H]diprenorphine from human mu opioid receptor expressed in C6 cells; assay type: cell-based
[12] = biological target: T2, Delta-type opioid receptor; assay: Displacement of [3H]diprenorphine from human recombinant delta opioid receptor expressed in C6 cells; assay type: cell-based

T1 sequence (P35372 whole entry): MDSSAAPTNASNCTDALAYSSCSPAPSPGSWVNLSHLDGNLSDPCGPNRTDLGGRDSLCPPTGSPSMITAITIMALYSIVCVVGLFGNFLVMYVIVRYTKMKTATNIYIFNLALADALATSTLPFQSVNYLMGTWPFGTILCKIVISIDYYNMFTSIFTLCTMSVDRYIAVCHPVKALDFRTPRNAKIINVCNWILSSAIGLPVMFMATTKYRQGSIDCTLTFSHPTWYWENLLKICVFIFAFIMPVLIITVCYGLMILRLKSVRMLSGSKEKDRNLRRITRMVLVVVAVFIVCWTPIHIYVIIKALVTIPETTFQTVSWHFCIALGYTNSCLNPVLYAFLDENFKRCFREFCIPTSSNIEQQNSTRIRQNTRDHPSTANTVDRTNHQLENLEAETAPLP

O=C(/C=C/c1ccc(Cl)cc1)N[C@@]12CCC(=O)[C@@H]3Oc4c(O)ccc5c4[C@@]31CCN(CC1CC1)[C@@H]2C5 [CLOCINNAMOX]
Activity (Mu-type opioid receptor [1]; filed as antagonist): Antagonist | IC50 [2]: 0.19 nM | Activity (Mu-type opioid receptor [3]): Active

O=C(Cc1ccc(Cl)cc1)N[C@@]12CCC(=O)[C@@H]3Oc4c(O)ccc5c4[C@@]31CCN(CC1CC1)[C@@H]2C5
Efficacy (Mu-type opioid receptor [1]): 29% | Activity (Mu-type opioid receptor [1]; filed as partial agonist): Partial agonist | IC50 [2]: 2.41 nM | Ki (Mu-type opioid receptor [4]): 0.73 nM | Activity (Mus musculus): 10 | Ki [5]: 1.51 nM | Ki [6]: 1 nM

COc1ccc2c3c1O[C@H]1C(=O)CC[C@@]4(NC(=O)/C=C/c5ccc(Cl)cc5)[C@@H](C2)N(CC2CC2)CC[C@]314
Activity (Mu-type opioid receptor [1]; filed as antagonist): Antagonist | IC50 [2]: 7.16 nM

COc1ccc2c3c1O[C@H]1C(=O)CC[C@@]4(NCCCc5ccc(Cl)cc5)[C@@H](C2)N(CC2CC2)CC[C@]314
Activity (Mu-type opioid receptor [1]; filed as antagonist): Antagonist | IC50 [2]: 1.66 nM | Ki [7]: 78.6 nM | Ki (Mu-type opioid receptor [8]): 0.59 nM | Ratio Ki [9]: 133 | Ratio Ki (Cavia porcellus): 53

COc1ccc2c3c1O[C@H]1C(=O)CC[C@@]4(NCCCCc5ccc(Cl)cc5)[C@@H](C2)N(CC2CC2)CC[C@]314
Activity (Mu-type opioid receptor [1]; filed as antagonist): Antagonist | IC50 [2]: 61.1 nM | Ki (Mu-type opioid receptor [4]): 2.23 nM | Ki [5]: 55.9 nM | Ki [6]: 41.5 nM

COc1ccc2c3c1O[C@H]1C(=O)CC[C@@]4(NC/C=C/Cc5ccc(Cl)cc5)[C@@H](C2)N(CC2CC2)CC[C@]314
Activity (Mu-type opioid receptor [1]; filed as antagonist): Antagonist | IC50 [2]: 96.8 nM | Ki (Mu-type opioid receptor [4]): 6.76 nM | Ki [5]: 94.9 nM | Ki [6]: 25.9 nM

COc1ccc2c3c1O[C@H]1C(=O)CC[C@@]4(O)[C@@H](C2)N(CC2CC2)CC[C@]314
Activity (Mu-type opioid receptor [1]; filed as antagonist): Antagonist | IC50 [2]: 1000 nM | Ki (Mu-type opioid receptor [4]): 85.6 nM | Ki [5]: 272 nM | Ki [6]: 128 nM

O=C(CCc1ccc(Cl)cc1)N[C@@]12CCC(=O)[C@@H]3Oc4c(O)ccc5c4[C@@]31CCN(CC1CC1)[C@@H]2C5
Activity (Mu-type opioid receptor [1]; filed as antagonist): Antagonist | IC50 [2]: 0.03 nM | Ki [7]: 0.65 nM | Ki (Mu-type opioid receptor [8]): 0.04 nM | Ratio Ki [9]: 16.2 | Ratio Ki (Cavia porcellus): 15

O=C1CC[C@@]2(NCCCCc3ccc(Cl)cc3)[C@H]3Cc4ccc(O)c5c4[C@@]2(CCN3CC2CC2)[C@H]1O5
Activity (Mu-type opioid receptor [1]; filed as antagonist): Antagonist | IC50 [2]: 0.67 nM | Ki (Mu-type opioid receptor [4]): 0.96 nM | Ki [5]: 2.18 nM | Ki [6]: 5.27 nM

COc1ccc2c3c1O[C@H]1C(=O)CC[C@@]4(NC(=O)CCCc5ccc(Cl)cc5)[C@@H](C2)N(CC2CC2)CC[C@]314
Activity (Mu-type opioid receptor [1]; filed as antagonist): Antagonist | IC50 [2]: 79.9 nM | Ki (Mu-type opioid receptor [4]): 3.88 nM | Ki [5]: 89.4 nM | Ki [6]: 7.51 nM

COc1ccc2c3c1O[C@H]1C(=O)CC[C@@]4(NC(=O)/C=C/Cc5ccc(Cl)cc5)[C@@H](C2)N(CC2CC2)CC[C@]314
Activity (Mu-type opioid receptor [1]; filed as antagonist): Antagonist | Ki (Mu-type opioid receptor [4]): 8.07 nM | Ki [5]: 242 nM | Ki [6]: 25.2 nM

O=C1CC[C@@]2(NC/C=C/c3ccc(Cl)cc3)[C@H]3Cc4ccc(O)c5c4[C@@]2(CCN3CC2CC2)[C@H]1O5
Ki [10]: 0.91 nM | Ki (Mu-type opioid receptor [11]): 0.32 nM | Ki [12]: 0.63 nM

O=C1CC[C@@]2(NCC/C=C/c3ccc(Cl)cc3)[C@H]3Cc4ccc(O)c5c4[C@@]2(CCN3CC2CC2)[C@H]1O5
Activity (Mu-type opioid receptor [1]; filed as antagonist): Antagonist | IC50 [2]: 1.17 nM | Ki (Mu-type opioid receptor [4]): 1 nM | Ki [5]: 2.1 nM | Ki [6]: 3.69 nM

O=C(CCCc1ccc(Cl)cc1)N[C@@]12CCC(=O)[C@@H]3Oc4c(O)ccc5c4[C@@]31CCN(CC1CC1)[C@@H]2C5
Activity (Mu-type opioid receptor [1]; filed as antagonist): Antagonist | IC50 [2]: 1.37 nM | Ki (Mu-type opioid receptor [4]): 1.34 nM | Ki [5]: 3.85 nM | Ki [6]: 2.95 nM

O=C1CC[C@@]2(NCCCc3ccc(Cl)cc3)[C@H]3Cc4ccc(O)c5c4[C@@]2(CCN3CC2CC2)[C@H]1O5
Activity (Mu-type opioid receptor [1]; filed as antagonist): Antagonist | IC50 [2]: 0.02 nM | Ki [7]: 1.9 nM | Ki (Mu-type opioid receptor [8]): 0.13 nM | Ratio Ki [9]: 14.6 | Ratio Ki (Cavia porcellus): 8.5

COc1ccc2c3c1O[C@H]1C(=O)CC[C@@]4(NCCc5ccc(Cl)cc5)[C@@H](C2)N(CC2CC2)CC[C@]314
Efficacy (Mu-type opioid receptor [1]): 39% | Activity (Mu-type opioid receptor [1]; filed as partial agonist): Partial agonist | IC50 [2]: 63 nM | Ki (Mu-type opioid receptor [4]): 1.33 nM | Ki [5]: 33.8 nM | Ki [6]: 13.1 nM

COc1ccc2c3c1O[C@H]1C(=O)CC[C@@]4(NCC/C=C/c5ccc(Cl)cc5)[C@@H](C2)N(CC2CC2)CC[C@]314
Activity (Mu-type opioid receptor [1]; filed as antagonist): Antagonist | IC50 [2]: 148 nM | Ki (Mu-type opioid receptor [4]): 1.15 nM | Ki [5]: 24.8 nM | Ki [6]: 33.5 nM

O=C1CC[C@@]2(NCCc3ccc(Cl)cc3)[C@H]3Cc4ccc(O)c5c4[C@@]2(CCN3CC2CC2)[C@H]1O5
Efficacy (Mu-type opioid receptor [1]): 34% | Activity (Mu-type opioid receptor [1]; filed as partial agonist): Partial agonist | IC50 [2]: 1.59 nM | Ki (Mu-type opioid receptor [4]): 0.86 nM | Ki [5]: 1.91 nM | Ki [6]: 1.53 nM

O=C(C/C=C/c1ccc(Cl)cc1)N[C@@]12CCC(=O)[C@@H]3Oc4c(O)ccc5c4[C@@]31CCN(CC1CC1)[C@@H]2C5
Activity (Mu-type opioid receptor [1]; filed as antagonist): Antagonist | IC50 [2]: 1.7 nM | Ki (Mu-type opioid receptor [4]): 1.87 nM | Ki [5]: 3.25 nM | Ki [6]: 4.94 nM

O=C1CC[C@@]2(NC/C=C/Cc3ccc(Cl)cc3)[C@H]3Cc4ccc(O)c5c4[C@@]2(CCN3CC2CC2)[C@H]1O5
Activity (Mu-type opioid receptor [1]; filed as antagonist): Antagonist | IC50 [2]: 3.35 nM | Ki (Mu-type opioid receptor [4]): 1.89 nM | Ki [5]: 6.65 nM | Ki [6]: 3.72 nM

COc1ccc2c3c1O[C@H]1C(=O)CC[C@@]4(NC(=O)Cc5ccc(Cl)cc5)[C@@H](C2)N(CC2CC2)CC[C@]314
Efficacy (Mu-type opioid receptor [1]): 39% | Activity (Mu-type opioid receptor [1]; filed as partial agonist): Partial agonist | IC50 [2]: 88.7 nM | Ki (Mu-type opioid receptor [4]): 2.64 nM | Ki [5]: 51.9 nM | Ki [6]: 2.59 nM

COc1ccc2c3c1O[C@H]1C(=O)CC[C@@]4(NC(=O)C/C=C/c5ccc(Cl)cc5)[C@@H](C2)N(CC2CC2)CC[C@]314
Activity (Mu-type opioid receptor [1]; filed as antagonist): Antagonist | IC50 [2]: 118 nM | Ki (Mu-type opioid receptor [4]): 8.19 nM | Ki [5]: 104 nM | Ki [6]: 21.5 nM

COc1ccc2c3c1O[C@H]1C(=O)CC[C@@]4(NC/C=C/c5ccc(Cl)cc5)[C@@H](C2)N(CC2CC2)CC[C@]314
Ki [7]: 53.6 nM | Ki (Mu-type opioid receptor [8]): 0.7 nM | Ratio Ki [9]: 76.6 | Ratio Ki (Cavia porcellus): 63.6

COc1ccc2c3c1O[C@H]1C(=O)CC[C@@]4(NC(=O)CCc5ccc(Cl)cc5)[C@@H](C2)N(CC2CC2)CC[C@]314
Activity (Mu-type opioid receptor [1]; filed as antagonist): Antagonist | IC50 [2]: 0.76 nM | Ki [7]: 6.5 nM | Ki (Mu-type opioid receptor [8]): 0.24 nM | Ratio Ki [9]: 27.1 | Ratio Ki (Cavia porcellus): 21.2
